Measured values pooled from the literature.
Lines come from different studies, so protocols differ.
Target: Serine/threonine-protein kinase pim-2 (PIM2, Homo sapiens, UniProt Q9P1W9)

SMILES	read-out	mode	technique	tested at	endpoint	result
CC(C)(C)c1nc2c(s1)c1nc(N)ncc1c1ccc(NS(=O)(=O)c3c(F)cccc3F)c(F)c12	enzyme activity	inhibitor	radiometric	1 µM	remaining activity	81%
CCC(=O)N[C@H]1CC[C@@H](C(=O)N(C)c2ccc(-c3nc4ccccc4o3)cc2)C1	cell-free assay		competition with immobilised ligand	1 µM	remaining binding	100%
CS(=O)(=O)Nc1cccc(-c2csc(NC(=O)CSc3nc4nccnc4c(=O)n3CCc3ccccc3)n2)c1	enzyme activity	inhibitor		10 µM	inhibition	-8%
CN1CC(Oc2cnc(C#N)cc2-c2ccn3nc(NC(=O)C4CC4)cc3c2)C1	enzyme activity	inhibitor		1 µM	inhibition	4%
CCN(CC)c1ccc(C2=NNC(=O)CC2C)cc1[N+](=O)[O-] (stereo not shown)	enzyme activity	inhibitor		10 µM	remaining activity	108%
C#Cc1cccc(Nc2ncnc3cc(OCCOC)c(OCCOC)cc23)c1	cell-free assay			0.5 µM	remaining signal	97.9%
FC(F)(F)Oc1cccc(-c2cnc3ccc(-c4ccncc4)nn23)c1	enzyme activity	inhibitor	radiometric	5 µM	activity vs control	83%
Cc1ccc(Nc2nccc(N(C)c3ccc4c(C)n(C)nc4c3)n2)cc1S(N)(=O)=O	enzyme activity	inhibitor		0.5 µM	remaining activity	101%
CNC(=O)c1ccc(Nc2ncc(C(F)(F)F)c(NCc3nccnc3N(C)S(C)(=O)=O)n2)cc1	cell-free assay		competition with immobilised ligand	0.1 µM	remaining binding	100%
Nc1nc(NC2CCCCC2)sc1C(=O)c1ccccc1	enzyme activity	inhibitor		10 µM	remaining activity	94%
CO[C@@H](C)c1c(Nc2ccc([C@H](N(C)C(=O)C3CCS(=O)(=O)CC3)C(F)(F)F)cc2)cnc2cc(Cl)nn12	cell-free assay		competition with immobilised ligand	1 µM	remaining binding	100%
O=C1Nc2ccc(Cl)cc2C1=Cc1cc(Cl)c(O)c(Cl)c1	cell-free assay			0.5 µM	remaining signal	48.6%
Oc1cccc(-c2nc(N3CCOCC3)c3oc4ncccc4c3n2)c1	enzyme activity	inhibitor		10 µM	remaining activity	90%
COc1cc(Nc2cnc(C#N)c(O[C@H](C)CN(C)C)n2)ncc1-c1cnn(C)c1	enzyme activity	inhibitor	radiometric	1 µM	remaining activity	98%
Nc1nc(Nc2ccccc2)sc1C(=O)c1c(F)cccc1F	enzyme activity	inhibitor		10 µM	remaining activity	91%
O=C1CCc2cc(Nc3cc(OC4CCOCC4)c([N+](=O)[O-])cc3Cl)ccc2N1	cell-free assay		competition with immobilised ligand	1 µM	remaining binding	84%

SMILES	read-out	mode	technique	tested at	endpoint	result
Cc1sc(C(=O)NC2COC2)cc1-n1cc(NC(=O)Nc2c(F)cccc2Cl)cn1	enzyme activity	inhibitor		10 µM	remaining activity	96.5%
CNC(=O)c1cc(Oc2ccc(NC(=O)Nc3ccc(Cl)c(C(F)(F)F)c3)cc2)ccn1	enzyme activity	inhibitor		10 µM	inhibition	9%
FC(F)c1nc2ccccc2n1-c1nc(N2CCOCC2)nc(N2CCOCC2)n1	enzyme activity	inhibitor		10 µM	remaining activity	92%
COc1cc(Nc2c(C#N)cnc3cc(OCCCN4CCN(C)CC4)c(OC)cc23)c(Cl)cc1Cl	cell-free assay			0.5 µM	remaining signal	111%
C[C@@H]1CN(c2cc(-c3n[nH]c4ccc(OC5(C)CC5)cc34)ncn2)C[C@H](C)O1	cell-free assay		competition with immobilised ligand	0.1 µM	remaining binding	88%
Nc1ncnc2occ(-c3ccc(NC(=O)Nc4cc(C(F)(F)F)ccc4F)cc3)c12	cell-free assay	inhibitor		20 µM	remaining signal	100%
CNc1cccc2cc(C(=O)Nc3ccc(C(=O)O)cc3)c(=O)[nH]c12	enzyme activity	inhibitor		10 µM	inhibition	13%
CCCS(=O)(=O)Nc1ccc(F)c(C(=O)c2c[nH]c3ncc(-c4ccc(Cl)cc4)cc23)c1F	enzyme activity	inhibitor		1 µM	inhibition	< 10%
COc1cc2ncnc(Nc3ccc(Oc4ccccc4)c(C)c3C)c2cc1OC	enzyme activity	inhibitor		1 µM	inhibition	-2%
O=c1nc(-c2ccccn2)sc2ccccc12	binding		competition with immobilised ligand	1 µM	remaining binding	97%
Cc1ccc(C(=O)NCc2ccsc2)cc1C#Cc1cn(C(C)C)c2ncnc(N)c12	enzyme activity	inhibitor		1 µM	activity vs control	92%
Cc1nc(N2CC[C@@H](O)C2)ncc1-c1cc(C(F)(F)F)cc2[nH]ncc12	binding		competition with immobilised ligand	1 µM	remaining binding	89%
C=CC(=O)Nc1cc(Nc2nccc(Nc3cc(Cl)c(F)cc3C(C)(C)O)n2)c(OC)cc1N1CC[C@@H](N(C)C)C1	enzyme activity	inhibitor		1 µM	inhibition	16%
Cc1nccc(COC(=O)N2C[C@@H]3[C@@H](CNC(=O)c4ccc5[nH]nnc5c4)[C@@H]3C2)n1	cell-free assay		competition with immobilised ligand	1 µM	remaining binding	0%
Cc1cnc(NC2CCOCC2)nc1-n1cnc(C(=O)NC(CN)c2cc(F)cc(Cl)c2)c1 (stereo not shown)	enzyme activity	inhibitor	radiometric	1 µM	remaining activity	100%
